Data taken from ChEMBL document CHEMBL1124103, “Potential antitumor agents. 56. "Minimal" DNA-intercalating ligands as antitumor drugs: phenylquinoline-8-carboxamides” (J Med Chem, 1988).
Where “and” joins values, the source holds several entries; their conditions need not be identical. Equal values may be shown once.

How the values were obtained:
[1] = test system: Mus musculus; assay: Optimal dose administered intraperitoneally on days 5,9 and 13 after intravenous inoculation of lewis lung carcinoma cells.; assay type: functional
[2] = test system: Mus musculus; assay: Optimal dose administered intraperitoneally on days 1,5 and 9 after intraperitoneal inoculation of P388 leukemia cells.; assay type: functional
[3] = species: Mus musculus; assay: Percentage increase in lifespan of treated animals(at the optimal dose) compared to controls. Average lifespan of control animals was 11 days (P388).; assay type: functional
[4] = species: Mus musculus; assay: Percentage increase in lifespan of treated animals(at the optimal dose) compared to controls. Average lifespan of control animals was 17 days (Lewis lung carcinoma cells).; assay type: functional
[5] = test system: Nucleic Acid; assay: Displacement of ethidium from poly(dA/T) or poly(dG/C)-DNA; assay type: nucleic-acid assay
Method in brief: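 Association constants (M⁻¹) for binding to poly[d(AT)] and poly[d(GC)] measured by ethidium displacement, assuming ligand and ethidium compete for intercalation sites; reported as log K.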

[6] = test system: L1210; assay: Compound concentration that reduces cell growth of L1210 leukemia cultures to 50% of controls after 70h.; assay type: functional, cell-based; conditions: Mus musculus, L1210, 70 h
[7] = Ionization constant of chromophore measured by UV spectroscopy in 20% dimethylformamide.; assay type: physicochemical
Method in brief: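 Chromophore pKa measured by UV spectroscopy in 20% dimethylformamide.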

[8] = test system: Mus musculus; assay: Percentage increase in lifespan of treated animals(at 100 mg/kg optimal dose) compared to controls. Average lifespan of control animals was 17 days (Lewis lung carcinoma cells).

SMILES	OD [1]	OD [2]	ILS max [3]	ILSmax [4]	Log K [5]	IC50 [6]	ILSmax [3]	pKa [7]	ILS max [4]	ILS max [8]
CN(C)CCNC(=O)c1cccc2cc3ccccc3nc12	100 mg/kg	66 mg/kg	91%	–	–	–	–	–	–	–
CN(C)CCNC(=O)c1cc(-c2ccccc2)cc2cccnc12	100 mg/kg	65 mg/kg	–	31	6.12 and 5.96	910 nM	29	2.93	–	–
CN(C)CCNC(=O)c1ccc(-c2ccccc2)c2cccnc12	–	100 mg/kg	<20%	–	4.74 and 4.79	13700 nM	–	3.13	–	–
CN(C)CCNC(=O)c1cccc2c(-c3ccccc3)ccnc12	–	150 mg/kg	<20%	–	4.73 and 4.77	14700 nM	–	3.04	–	–
CN(C)CCNC(=O)c1cccc2cc(-c3ccccc3)cnc12	100 mg/kg	100 mg/kg	27%	–	5.68 and 5.7	2600 nM	–	2.58	<40%	–
CN(C)CCNC(=O)c1cccc2ccc(-c3ccccc3)nc12	100 mg/kg	100 mg/kg	91%	–	5.97 and 5.92	1300 nM	–	2.75	–	70%
CN(C)CCNC(=O)c1cccc2cccnc12	–	100 mg/kg	<20%	–	5.12 and 5.17	> 25000 nM	–	–	–	–
